In ChEMBL document CHEMBL4052623, “Synthesis and antiproteasomal activity of novel O-benzyl salicylamide-based inhibitors built from leucine and phenylalanine” (Eur J Med Chem, 2017):

What was measured:
Type in all cases: functional
K562 = assay: Antiproliferative activity against human K562 cells after 72 hrs by calcein AM staining based fluorescence assay; conditions: K562, 72 h
How it was run: (§1)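 Cells treated with three-fold compound dilutions in triplicate for 72 h. Calcein AM added afterwards and live-cell fluorescence read at 485/538 nm (ex/em). GI50, the concentration lethal to 50% of tumour cells, calculated from dose-response curves.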

U-266 = assay: Antiproliferative activity against human U266 cells after 72 hrs by calcein AM staining based fluorescence assay; conditions: U-266, 72 h; how it was run: as §1
CCRF-CEM = assay: Antiproliferative activity against human CEM cells after 72 hrs by calcein AM staining based fluorescence assay; how it was run: as §1

SMILES | GI50 (K562) [µM] | GI50 (U-266) [µM] | GI50 (CCRF-CEM) [µM]
CC(C)C[C@@H](CO)NC(=O)[C@H](Cc1ccccc1)NC(=O)[C@H](CC(C)C)NC(=O)c1cc(Cl)ccc1O | 22.4 | 11.8 | 8.45
COC(=O)[C@@H](CC(C)C)NC(=O)[C@H](Cc1ccccc1)NC(=O)[C@H](CC(C)C)NC(=O)c1cc(Cl)ccc1OCc1ccccc1 | > 100 | 88.5 | 68.2
CON(C)C(=O)[C@H](CC(C)C)NC(=O)[C@H](CC(C)C)NC(=O)c1cc(Cl)ccc1O | 98.1 | 69 | 63
CON(C)C(=O)[C@H](CC(C)C)NC(=O)[C@H](Cc1ccccc1)NC(=O)[C@H](CC(C)C)NC(=O)c1cc(Cl)ccc1O | 30.9 | 32.8 | 17.2
CON(C)C(=O)[C@H](CC(C)C)NC(=O)[C@H](CC(C)C)NC(=O)[C@H](CC(C)C)NC(=O)c1cc(Cl)ccc1OCc1ccccc1 | 55.6 | 55.2 | 30.6
CON(C)C(=O)[C@@H](CC(C)C)NC(=O)[C@H](Cc1ccccc1)NC(=O)c1cc(Cl)ccc1OCc1ccccc1 | 25.8 | 67.4 | 32.2
COC(=O)[C@H](Cc1ccccc1)NC(=O)[C@H](CC(C)C)NC(=O)[C@H](CC(C)C)NC(=O)c1cc(Cl)ccc1OCc1ccccc1 | 70.3 | 72.2 | 31.4
CON(C)C(=O)[C@H](CC(C)C)NC(=O)[C@H](Cc1ccccc1)NC(=O)c1cc(Cl)ccc1O | 90.9 | 71.6 | 64.1
COC(=O)[C@H](CC(C)C)NC(=O)[C@H](CC(C)C)NC(=O)[C@H](CC(C)C)NC(=O)c1cc(Cl)ccc1OCc1ccccc1 | 87.5 | 84.9 | 48.4
COC(=O)[C@@H](CC(C)C)NC(=O)[C@H](CC(C)C)NC(=O)[C@H](CC(C)C)NC(=O)c1cc(Cl)ccc1OCc1ccccc1 | > 100 | 82 | 51
CON(C)C(=O)C(Cc1ccccc1)NC(=O)[C@H](Cc1ccccc1)NC(=O)c1cc(Cl)ccc1O (some centres undefined) | 79.5 | 68.7 | 54.2
CON(C)C(=O)[C@H](CC(C)C)NC(=O)[C@H](Cc1ccccc1)NC(=O)[C@H](CC(C)C)NC(=O)c1cc(Cl)ccc1OCc1ccccc1 | 16.4 | 48.6 | 19
CC(C)C[C@H](NC(=O)c1cc(Cl)ccc1O)C(=O)N[C@@H](Cc1ccccc1)C(=O)N[C@H](CO)Cc1ccccc1 | 27.3 | 18.9 | 10.8
CON(C)C(=O)[C@@H](CC(C)C)NC(=O)[C@H](Cc1ccccc1)NC(=O)[C@H](CC(C)C)NC(=O)c1cc(Cl)ccc1OCc1ccccc1 | 28.9 | 22.6 | 17.6
CON(C)C(=O)[C@H](Cc1ccccc1)NC(=O)[C@H](Cc1ccccc1)NC(=O)[C@H](CC(C)C)NC(=O)c1cc(Cl)ccc1O | 22.2 | 23.1 | 16.3
CON(C)C(=O)[C@H](Cc1ccccc1)NC(=O)[C@H](Cc1ccccc1)NC(=O)c1cc(Cl)ccc1OCc1ccccc1 | 29.6 | 72.1 | 28.6
CON(C)C(=O)[C@H](Cc1ccccc1)NC(=O)c1cc(Cl)ccc1OCc1ccccc1 | 50.9 | 92.3 | 65.2
CON(C)C(=O)[C@H](Cc1ccccc1)NC(=O)[C@H](CC(C)C)NC(=O)c1cc(Cl)ccc1O | 93.6 | 79.2 | 48.2
CON(C)C(=O)[C@H](Cc1ccccc1)NC(=O)[C@H](CC(C)C)NC(=O)c1cc(Cl)ccc1OCc1ccccc1 | 22.5 | 81.9 | 19.5
CON(C)C(=O)[C@H](Cc1ccccc1)NC(=O)c1cc(Cl)ccc1O | 99.1 | 72.4 | 55.5
CON(C)C(=O)[C@@H](CC(C)C)NC(=O)[C@H](CC(C)C)NC(=O)[C@H](CC(C)C)NC(=O)c1cc(Cl)ccc1OCc1ccccc1 | 34 | 23.7 | 11.5
CON(C)C(=O)[C@H](CC(C)C)NC(=O)[C@H](CC(C)C)NC(=O)c1cc(Cl)ccc1OCc1ccccc1 | 33.2 | 35.2 | 22.2
CON(C)C(=O)[C@H](CC(C)C)NC(=O)c1cc(Cl)ccc1O | > 100 | > 100 | 58.6
CON(C)C(=O)[C@H](Cc1ccccc1)NC(=O)[C@H](Cc1ccccc1)NC(=O)[C@H](CC(C)C)NC(=O)c1cc(Cl)ccc1OCc1ccccc1 | 34.7 | 56.3 | 35.7
COC(=O)[C@H](CC(C)C)NC(=O)[C@H](Cc1ccccc1)NC(=O)[C@H](CC(C)C)NC(=O)c1cc(Cl)ccc1OCc1ccccc1 | 58.5 | 83.7 | 48.5
CON(C)C(=O)[C@H](CC(C)C)NC(=O)c1cc(Cl)ccc1OCc1ccccc1 | 42.7 | 54.1 | 45.2
COC(=O)[C@H](Cc1ccccc1)NC(=O)[C@H](Cc1ccccc1)NC(=O)[C@H](CC(C)C)NC(=O)c1cc(Cl)ccc1OCc1ccccc1 | 72 | 82.1 | 48
CON(C)C(=O)[C@H](Cc1ccccc1)NC(=O)[C@H](CC(C)C)NC(=O)[C@H](CC(C)C)NC(=O)c1cc(Cl)ccc1OCc1ccccc1 | 44.2 | 47.2 | 15.1
